Results of several laboratories.
RORC: Nuclear receptor ROR-gamma (RORC, Homo sapiens, UniProt P51449)
AMY2: Pancreatic alpha-amylase (AMY2, Sus scrofa, UniProt P00690)
SIRT2: NAD-dependent protein deacetylase sirtuin-2 (SIRT2, Homo sapiens, UniProt Q8IXJ6)
Maoa: Amine oxidase [flavin-containing] A (Maoa, Rattus norvegicus, UniProt P21396)
CDC7: Cell division cycle 7-related protein kinase (CDC7, Homo sapiens, UniProt O00311)
SLC22A8: Organic anion transporter 3 (SLC22A8, Homo sapiens, UniProt Q8TCC7)

| SMILES | target | test | test system | conditions | IC50 [nM] |
| --- | --- | --- | --- | --- | --- |
| O=S(=O)(c1cccc(Cl)c1)N1CCc2ccc(OCc3c(F)cccc3Cl)cc21 | RORC | ligand displacement, radioligand |  |  | 370 |
| O=C1NCCC12CCN(c1c(Cl)cncc1-c1ccc3cccnc3c1)CC2 | Cyclin-dependent kinase 19, with cyclin C (CDK19, Homo sapiens, UniProt Q9BWU1) | ligand displacement |  |  | 72 |
| COc1cc(C=CC(=O)CC(c2ccc(N(C)C)cc2)n2ccnc2)ccc1O (stereo not drawn) | AMY2 | enzyme activity, inhibitor, absorbance |  |  | 10400 |
| COc1ccc(S(=O)(=O)N/N=C2\C(=O)Nc3ccccc32)cc1 | AMY2 | enzyme activity, inhibitor |  |  | 11600 |
| CC1CN(S(=O)(=O)c2cccc(C(F)(F)F)c2)c2cc(OCc3c(F)cccc3Cl)ccc21 (stereo not drawn) | RORC | ligand displacement, radioligand |  |  | 180 |
| CCCCCCCCCCCCNC(=S)NCCCC[C@H](NC(=O)OCc1ccccc1)C(=O)N[C@@H](CCCCN)C(=O)N[C@@H](CCCNC(=N)N)C(N)=O | SIRT2 | enzyme activity, inhibitor |  |  | 90 |
| COc1ccc2cc(C=NN=C3CS(=O)(=O)N(C)c4ccccc43)c(Cl)nc2c1 | Maoa | enzyme activity, inhibitor, fluorescence |  |  | 3430 |
| O=C(O)CNC(=O)C(=O)O | Hypoxia-inducible factor 1-alpha inhibitor (HIF1AN, Homo sapiens, UniProt Q9NWT6) | enzyme activity, inhibitor, mass spectrometry |  |  | < 1000 |
| CN1CCN(c2ccnc(C(=O)N3CCC[C@H](C(=O)Nc4cccc(-c5ccc6c(c5)C(=O)NC6)c4)C3)c2)CC1 | Histone lysine demethylase PHF8, PHD (PHF8, Homo sapiens, UniProt Q9UPP1) | cell-free assay, inhibitor, TR-FRET |  |  | > 100000 |
| O=c1oc2c(O)c(O)cc3c(=O)oc4c(O)c(O)cc1c4c23 | Genome polyprotein, protease (Hepatitis C virus genotype 1b, UniProt Q9WMX2) | enzyme activity, inhibitor, fluorescence |  |  | ~1000 |
| Cc1cnc(-c2ccc(-c3ccc(NC(=O)Nc4c(F)cc(F)cc4F)cc3F)c3c2C(=O)NC3)[nH]1 | Myosin-IIIb (MYO3B, Homo sapiens, UniProt Q8WXR4) | enzyme activity, inhibitor |  |  | 4.2 |
| CCCCCCCCCCCCNC(=S)NCCCC[C@H](NC(=O)OCc1ccccc1)C(=O)N[C@@H](Cc1c[nH]c2ccccc12)C(=O)N[C@@H](CC(N)=O)C(N)=O | SIRT2 | enzyme activity, inhibitor |  |  | 260 |
| Cc1cc(-c2cc3nc([C@@H](N)C(C)C)[nH]c(=O)c3s2)ccn1 | CDC7 | enzyme activity, inhibitor |  |  | 1790 |
| O=S(=O)(c1cc(C(F)(F)F)ccn1)N1CCc2ccc(OCc3c(F)cccc3Cl)cc21 | RORC | ligand displacement, radioligand |  |  | 180 |
| Cc1nccc2c1c(=O)n(C)c1cc(OC[C@@H](N)CC(C)C)c(C#N)cc21 | Cyclin-G-associated kinase (GAK, Homo sapiens, UniProt O14976) | enzyme activity, inhibitor, radiometric |  |  | 60 |
| Cc1cccc(Nc2ccccc2C(=O)O)c1C | SLC22A8 | transporter uptake, inhibitor |  |  | 1750 |
| COc1ccc2c(Oc3ccc4c(C(=O)Nc5ccccc5N)cccc4c3)ccnc2c1 | Tyrosine-protein kinase Fes/Fps (FES, Homo sapiens, UniProt P07332) | enzyme activity, inhibitor |  |  | > 500 |
| CC(=NN=C1CS(=O)(=O)N(C)c2ccccc21)c1ccc(Cl)s1 | Maoa | enzyme activity, inhibitor, fluorescence |  |  | 1520 |

| SMILES | target | test | test system | conditions | IC50 [nM] |
| --- | --- | --- | --- | --- | --- |
| CC1Cc2ccc(OCc3c(F)cccc3Cl)cc2N1S(=O)(=O)c1cccc(C(F)(F)F)c1 (stereo not drawn) | RORC | ligand displacement, radioligand |  |  | 380 |
| O=C(O[C@H]1[C@@H]2C=CO[C@@H](O[C@@H]3O[C@H](CO)[C@@H](O)[C@H](O)[C@H]3O)[C@@H]2[C@@]2(CO)O[C@@H]12)c1ccc(O)cc1 | SLC22A8 | transporter uptake, inhibitor, radiometric | HEK293 | 10 min | 83000 |
| OC[C@@H]1[C@@H](O)[C@H](O)[C@@H](O)[C@@H]2O[C@H]12 | Beta-glucosidase (GBA2, Homo sapiens, UniProt Q9HCG7) | enzyme activity, inhibitor |  | pH 6, lysate | 1160 |
| CCCCCCCCCCCCNC(=S)NCCCC[C@H](NC(=O)OCc1ccccc1)C(=O)N[C@@H](Cc1c[nH]c2ccccc12)C(=O)N[C@@H](CCC(=O)O)C(N)=O | SIRT2 | enzyme activity, inhibitor |  |  | 100 |
| O=C1Nc2ccccc2/C1=N/NS(=O)(=O)c1ccc(Cl)cc1 | AMY2 | enzyme activity, inhibitor |  |  | 3700 |
| O=C(NO)c1ccc(CN(c2cnccn2)c2cnccn2)cc1 | SIRT2 | enzyme activity, inhibitor, fluorescence |  |  | > 10000 |
| O=S(=O)(c1cc(Cl)cc(Cl)c1)N1CCc2ccc(OCc3c(F)cccc3Cl)cc21 | RORC | ligand displacement, radioligand |  |  | 340 |
| C=C(C)[C@@H]1CCC(C)=C[C@H]1c1c(O)cc(CCC)cc1O | Prostaglandin E synthase (PTGES, Homo sapiens, UniProt O14684) | enzyme activity, inhibitor |  |  | > 10000 |
| COc1c(Cl)cccc1COc1ccc2c(c1)N(S(=O)(=O)c1cccc(C(F)(F)F)c1)CC2 | RORC | ligand displacement, radioligand |  |  | 440 |
| CC(C)[C@H](N)c1nc2cc(-c3ccnnc3)sc2c(=O)[nH]1 | CDC7 | enzyme activity, inhibitor |  |  | 3930 |
| COc1cccnc1COc1ccc2c(c1)N(S(=O)(=O)c1cccc(C(F)(F)F)c1)CC2 | RORC | ligand displacement, radioligand |  |  | 85 |
| CCCCCCCCCCCCNC(=S)NCCCC[C@H](NC(=O)OCc1ccccc1)C(=O)N[C@@H](Cc1c[nH]c2ccccc12)C(=O)N[C@@H](CCNC(=N)N)C(N)=O | SIRT2 | enzyme activity, inhibitor |  |  | 160 |
| O=C(O)CCc1nc(-c2ccccc2)c(-c2ccccc2)o1 | SLC22A8 | transporter uptake, inhibitor |  |  | 870 |
| N=C(CF)NCCCC[C@H](NC(=O)c1ccccc1)C(N)=O | Protein-arginine deiminase type-3 (PADI3, Homo sapiens, UniProt Q9ULW8) | enzyme activity, inhibitor |  |  | 64400 |
| O=c1oc(Cl)c(Cl)c2ccccc12 | Rhomboid protease GlpG (glpG, Escherichia coli, UniProt P09391) | enzyme activity, inhibitor |  |  | 11000 |
| O=S(=O)(c1cccc(C(F)(F)F)c1)N1CCc2ccc(OCc3ccccc3OC(F)(F)F)cc21 | RORC | ligand displacement, radioligand |  |  | 290 |
| COC(=O)c1cc2ccc(O)cc2oc1=O | DNA polymerase I, thermostable (polA, Thermus aquaticus, UniProt P19821) | enzyme activity, inhibitor |  |  | 129000 |
| CC(C)C[C@H](NC(=O)[C@H](Cc1ccccc1)NC(=O)[C@@H](N)Cc1ccc(O)cc1)C(=O)N[C@@H](Cc1ccccc1)C(=O)N[C@@H](CCCNC(=N)N)C(=O)N1CCC[C@H]1C(=O)N[C@@H](CCCNC(=N)N)C(=O)N[C@@H](CC(N)=O)C(N)=O | Neuromedin-U receptor 1 (Mus musculus, UniProt O55040) | ligand displacement, radioligand |  | cell membranes | 0.38 |
